Measured values published in ChEMBL document CHEMBL1126705, “16 beta-([18F]fluoro)estrogens: systematic investigation of a new series of fluorine-18-labeled estrogens as potential imaging agents for estrogen-receptor-positive breast tumors” (J Med Chem, 1993).

Tests used:
Rattus norvegicus [1] = test: Tested in vivo for the biodistribution in blood of female rat at 1 hour after intravenous dose of 120 microCi of the drug and 15 u g of estradiol; type: ADME, organism-based
[2] = target: T1, Alpha-fetoprotein (Rattus norvegicus) (UniProt P02773); test: Relative binding affinity for Alphafetoprotein
T1 sequence (whole entry): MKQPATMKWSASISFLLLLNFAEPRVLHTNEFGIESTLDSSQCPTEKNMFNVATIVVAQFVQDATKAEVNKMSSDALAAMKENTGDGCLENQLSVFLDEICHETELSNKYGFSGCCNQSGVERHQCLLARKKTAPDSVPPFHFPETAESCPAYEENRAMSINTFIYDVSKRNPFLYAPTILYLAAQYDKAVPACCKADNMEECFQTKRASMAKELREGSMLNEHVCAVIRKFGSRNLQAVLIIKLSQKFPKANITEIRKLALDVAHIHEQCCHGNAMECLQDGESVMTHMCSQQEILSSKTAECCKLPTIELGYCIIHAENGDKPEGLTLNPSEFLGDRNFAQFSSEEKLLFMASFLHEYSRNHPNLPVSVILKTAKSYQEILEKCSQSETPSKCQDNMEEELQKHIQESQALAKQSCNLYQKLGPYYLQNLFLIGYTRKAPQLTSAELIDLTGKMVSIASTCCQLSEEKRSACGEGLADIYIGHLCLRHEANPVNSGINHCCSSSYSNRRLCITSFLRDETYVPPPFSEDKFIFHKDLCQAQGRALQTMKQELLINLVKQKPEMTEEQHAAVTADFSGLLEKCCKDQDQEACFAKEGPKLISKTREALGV

Rattus norvegicus [3] = test: Tested in vivo for the biodistribution in rat ovaries after 3 hours following an intravenous dose of 120 microCi of drug in 10%ethanol saline; type: ADME, organism-based, Female gonad
Outline: (§1)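 Immature (25-day-old) female Sprague-Dawley rats, ether-anesthetized, given the fluorine-18-labeled estrogen by femoral vein injection in 10% ethanol saline. […] Other groups were killed by decapitation at 1 or 3 h. Blood and organs were weighed and gamma-counted. Data are % injected dose/g, mean ± SD, typically n = 5 per group.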

Rattus norvegicus [4] = test: Tested in vivo for the biodistribution in rat uterus/blood after 3 hours following an intravenous dose of 120 microCi of drug in 10%ethanol saline; type: ADME, organism-based
Outline: (§2)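 Female Sprague-Dawley rats, 25 days old (~40–53 g), ether-anesthetized, given the 18F-labeled estrogen iv via femoral vein in 10% ethanol saline. […] Others were sacrificed by decapitation at 1 or 3 h. Blood and organs were excised, weighed and gamma counted as % injected dose/g, mean ± SD, typically n = 5 (4–6).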

Rattus norvegicus [5] = test: Tested in vivo for the biodistribution in rat muscle at 1 hour after intravenous dose of 120 microCi of drug in 10%ethanol saline; type: ADME, organism-based, Muscle tissue; outline: as §1
Rattus norvegicus [6] = test: Tested in vivo for the biodistribution in rat uterus after 3 hours following an intravenous dose of 120 microCi of drug in 10%ethanol saline; type: ADME, organism-based; outline: as §1
Rattus norvegicus [7] = test: Tested in vivo for the biodistribution in rat uterus/muscle at 1 hour after intravenous dose of 120 microCi of the drug and 15 micro g of estradiol; type: ADME, organism-based, Muscle tissue; outline: as §2
Rattus norvegicus [8] = test: Tested in vivo for the biodistribution in rat liver at 1 hour after intravenous dose of 120 microCi of drug in 10%ethanol saline; type: ADME, organism-based; outline: as §1
Rattus norvegicus [9] = test: Tested in vivo for the biodistribution in rat muscle after 3 hours following an intravenous dose of 120 microCi of drug in 10%ethanol saline; type: ADME, organism-based, Muscle tissue; outline: as §1
Rattus norvegicus [10] = test: Tested in vivo for the biodistribution in rat uterus/muscle after 3 hours following an intravenous dose of 120 microCi of drug in 10%ethanol saline; type: ADME, organism-based, Muscle tissue; outline: as §2
Rattus norvegicus [11] = test: Tested in vivo for the biodistribution in rat liver after 3 hours following an intravenous dose of 120 microCi of drug in 10%ethanol saline; type: ADME, organism-based; outline: as §1
Rattus norvegicus [12] = test: Tested in vivo for the biodistribution in rat ovaries at 1 hour after intravenous dose of 120 microCi of the drug and 15 ug of estradiol; type: ADME, organism-based, Female gonad; outline: as §1
Rattus norvegicus [13] = test: Tested in vivo for the biodistribution in rat kidney at 1 hour after intravenous dose of 120 microCi of the drug and 15 u g of estradiol; type: ADME, organism-based
[14] = target: T2, Sex hormone-binding globulin (Homo sapiens) (UniProt P04278); test: Relative binding affinity against sex steroid binding protein (SBP)
T2 sequence (whole entry): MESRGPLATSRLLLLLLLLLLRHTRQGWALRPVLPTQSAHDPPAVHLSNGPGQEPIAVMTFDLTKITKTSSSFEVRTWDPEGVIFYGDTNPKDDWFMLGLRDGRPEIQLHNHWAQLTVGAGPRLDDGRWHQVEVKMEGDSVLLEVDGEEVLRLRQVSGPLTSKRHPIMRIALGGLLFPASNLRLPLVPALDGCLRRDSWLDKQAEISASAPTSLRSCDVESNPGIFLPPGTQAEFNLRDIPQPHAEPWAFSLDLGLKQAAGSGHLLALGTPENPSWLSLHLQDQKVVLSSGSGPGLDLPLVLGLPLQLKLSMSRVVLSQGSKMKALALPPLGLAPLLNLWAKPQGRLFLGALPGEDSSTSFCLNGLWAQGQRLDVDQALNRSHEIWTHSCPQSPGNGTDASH

Rattus norvegicus [15] = test: Tested in vivo for the biodistribution in rat uterus/muscle at 1 hour after intravenous dose of 120 microCi of drug in 10%ethanol saline; type: ADME, organism-based, Muscle tissue; outline: as §2
Rattus norvegicus [16] = test: Tested in vivo for the biodistribution in rat uterus at 1 hour after intravenous dose of 120 microCi of drug in 10%ethanol saline; type: ADME, organism-based; outline: as §1
[17] = target: T3, Estrogen receptor (Rattus norvegicus) (UniProt P06211+Q62986)
[18] = target: T3, Estrogen receptor (Rattus norvegicus); remark: listed apart in the source
Rattus norvegicus [19] = test: Tested in vivo for the biodistribution in rat kidney at 1 hour after intravenous dose of 120 microCi of drug in 10%ethanol saline; type: ADME, organism-based
Outline: (§3)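 Female Sprague-Dawley rats (25 days old, 40 g) under ether received 120 μCi of tracer iv (femoral vein; effective specific activity 1306 Ci/mmol) in 10% ethanol saline. They were decapitated at 1 h (n = 6) or 3 h (n = 5). Tissues were weighed and gamma-counted, reported as % injected dose/g, mean ± SD.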

Rattus norvegicus [20] = test: Tested in vivo for the biodistribution in rat uterus/blood at 1 hour after intravenous dose of 120 microCi of the drug and 15 ug of estradiol; type: ADME, organism-based; outline: as §2
Rattus norvegicus [21] = test: Tested in vivo for the biodistribution in blood of female rat at 1 hour after intravenous dose of 120 microCi of drug in 10%ethanol saline; type: ADME, organism-based; outline: as §3
Rattus norvegicus [22] = test: Tested in vivo for the biodistribution in blood of female rat after 3 hours following an intravenous dose of 120 microCi of drug in 10%ethanol saline; type: ADME, organism-based; outline: as §3
Rattus norvegicus [23] = test: Tested in vivo for the biodistribution in rat muscle at 1 hour after intravenous dose of 120 microCi of the drug and 15 ug of estradiol; type: ADME, organism-based, Muscle tissue; outline: as §1
Rattus norvegicus [24] = test: Tested in vivo for the biodistribution in rat uterus at 1 hour after intravenous dose of 120 microCi of the drug and 15 micro g of estradiol; type: ADME, organism-based; outline: as §1
Rattus norvegicus [25] = test: Tested in vivo for the biodistribution in rat fat after 3 hours following an intravenous dose of 120 microCi of drug in 10%ethanol saline; type: ADME, organism-based, Adipose tissue; outline: as §3
Rattus norvegicus [26] = test: Tested in vivo for the biodistribution in rat kidney after 3 hours following an intravenous dose of 120 microCi of drug in 10%ethanol saline; type: ADME, organism-based; outline: as §3
Rattus norvegicus [27] = test: Tested in vivo for the biodistribution in rat ovaries at 1 hour after intravenous dose of 120 microCi of drug in 10%ethanol saline; type: ADME, organism-based, Female gonad; outline: as §1
Rattus norvegicus [28] = test: Tested in vivo for the biodistribution in rat fat at 1 hour after intravenous dose of 120 microCi of drug in 10%ethanol saline; type: ADME, organism-based, Adipose tissue; outline: as §3
Rattus norvegicus [29] = test: Tested in vivo for the biodistribution in rat uterus/blood at 1 hour after intravenous dose of 120 microCi of drug in 10%ethanol saline; type: ADME, organism-based; outline: as §2
Rattus norvegicus [30] = test: Tested in vivo for the biodistribution in rat fat at 1 hour after intravenous dose of 120 microCi of the drug and 15 micro g of estradiol; type: ADME, organism-based, Adipose tissue
Rattus norvegicus [31] = test: Tested in vivo for the biodistribution in rat liver at 1 hour after intravenous dose of 120 microCi of the drug and 15 u g of estradiol; type: ADME, organism-based; outline: as §1
Rattus norvegicus [32] = test: Tested in vivo for the biodistribution in rat bone at 1 hour after intravenous dose of 120 microCi of drug in 10%ethanol saline; type: ADME, organism-based, Bone element; outline: as §3
Rattus norvegicus [33] = test: Tested in vivo for the biodistribution in rat bone at 1 hour after intravenous dose of 120 microCi of the drug and 15 ug of estradiol; type: ADME, organism-based, Bone element
Rattus norvegicus [34] = test: Tested in vivo for the biodistribution in rat bone after 3 hours following an intravenous dose of 120 microCi of drug in 10%ethanol saline; type: ADME, organism-based, Bone element; outline: as §3
[35] = Partition coefficient (logP); type: physicochemical; conditions: octanol/water
Outline: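 Octanol/water log P estimated from log k'w measured by reversed-phase HPLC (Minick method) on a C8 silica column.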

C[C@]12CC[C@@H]3c4ccc(O)cc4CC[C@H]3[C@@H]1C[C@H](F)[C@@H]2O
Injected (Rattus norvegicus [1]): 1.486%
relative binding affinity (RBA) [2]: 20
Injected (Rattus norvegicus [3]): 0.615%
Injected (Rattus norvegicus [4]): 2.273%
Injected (dose/g) (Rattus norvegicus [5]): 0.402%
Injected (Rattus norvegicus [6]): 1.176%
Injected (Rattus norvegicus [7]): 2.685%
Injected (dose/g) (Rattus norvegicus [8]): 2.957%
Injected (dose/g) (Rattus norvegicus [9]): 0.151%
Injected (Rattus norvegicus [10]): 9.05%
Injected (dose/g) (Rattus norvegicus [11]): 1.483%
Injected (dose/g) (Rattus norvegicus [12]): 1.189%
Injected (dose/g) (Rattus norvegicus [13]): 3.388%
relative binding affinity (RBA) [14]: 8.9
Injected (Rattus norvegicus [15]): 15.22%
Injected (Rattus norvegicus [16]): 4.994%
NSB [17]: 0.63
BSI [18]: 19
Injected (Rattus norvegicus [19]): 2.051%
Injected (Rattus norvegicus [20]): 0.857%
Injected (Rattus norvegicus [21]): 0.949%
Injected (Rattus norvegicus [22]): 0.534%
Injected (Rattus norvegicus [23]): 0.466%
Injected (Rattus norvegicus [24]): 1.257%
Injected (Rattus norvegicus [25]): 0.131%
Injected (Rattus norvegicus [26]): 0.821%
Injected (dose/g) (Rattus norvegicus [27]): 1.91%
Injected (Rattus norvegicus [28]): 0.31%
Injected (dose/g) (Rattus norvegicus [29]): 5.631%
Injected (dose/g) (Rattus norvegicus [30]): 0.391%
Injected (Rattus norvegicus [31]): 3.771%
Injected (dose/g) (Rattus norvegicus [32]): 1.008%
Injected (Rattus norvegicus [33]): 1.216%
Injected (dose/g) (Rattus norvegicus [34]): 1.201%
logP [35]: 2.81
